Compound activity (PubChem)
A selection: hits, their analogues and other compounds. The true share with any hit is near 2.3%.
HCV core dimer: blocks dimerization of HCV core protein; TR-FRET GST/Flag-core106 dimerization, 1536-well; inhibition, % at 5 µM; 0.33% of 300,000 active;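 active means inhibition above the mean of all tested compounds plus 3 SD, set per screening campaign, cut at about 45% in these data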
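Test system: GST/Flag-tagged HCV core106 proteins; Medium: KF-containing HEPES buffer, pH 7.45, DTT, CHAPS, BSA; Times: compound-protein-antibody incubation 4 h at 22.5 °C; Detection: TR-FRET 671 and 617 nm emission; Benchmarks: wells lacking GST-core106 and wells with excess unlabelled core106.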
EBNA-1 inhibitor: blocks EBNA-1 binding to DNA | inhibition, % at 14.8 µM | 0.34% of 300,000 active | EBNA-1 DNA binding, fluorescence polarization; in the data active means inhibition above about 28%
NS3 helicase inh: inhibitors of Hepatitis C virus NS3 helicase | NS3 helicase DNA unwinding, Cy5 molecular beacon fluorescence | inhibition, % at 10.9 µM | 0.56% of 290,000 active;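 active means inhibition above the mean of all tested compounds plus 3 SD, set per campaign, cut at about 35% in these data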;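 further: 0% = DMSO wells and 100% = thioflavine S control wells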
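assay system = NS3 helicase fragment of HCV | buffer or medium = MOPS pH 6.5, MgCl2, DTT, Tween20, BSA | timing = 60 min unwinding reaction at 25 °C after ATP addition | signal = Cy5 beacon fluorescence read at start and 1 h | read-out basis = % inhibition of unwinding | control set = low DMSO, high thioflavine S at 110 µM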
EBV gp42 inh: blocks Epstein-Barr virus glycoprotein 42 binding. AID 1085. Fluorescence polarization binding assay, mP read-out. 0.42% of 220,000 active. inhibition, % (tested at 21.74 µM); in the data active means inhibition above about 50%
Target sequence (Q1HVG2 whole entry, looked up): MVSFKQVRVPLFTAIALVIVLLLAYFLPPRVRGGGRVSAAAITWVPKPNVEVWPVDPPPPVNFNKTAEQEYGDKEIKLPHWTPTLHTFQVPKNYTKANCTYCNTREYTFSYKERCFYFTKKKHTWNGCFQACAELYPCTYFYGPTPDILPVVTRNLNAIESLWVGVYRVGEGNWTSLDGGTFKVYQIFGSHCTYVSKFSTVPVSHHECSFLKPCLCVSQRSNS
ZTA counter: ZTA (EBV) inhibition in EBNA-1 counter-screen | 0.15% of 320,000 active | ZTA-DNA binding, fluorescence polarization | AID 2234 | P03206 | inhibition, % at 11 µM; in the data active means inhibition above about 33%
Target sequence (P03206 whole entry, looked up): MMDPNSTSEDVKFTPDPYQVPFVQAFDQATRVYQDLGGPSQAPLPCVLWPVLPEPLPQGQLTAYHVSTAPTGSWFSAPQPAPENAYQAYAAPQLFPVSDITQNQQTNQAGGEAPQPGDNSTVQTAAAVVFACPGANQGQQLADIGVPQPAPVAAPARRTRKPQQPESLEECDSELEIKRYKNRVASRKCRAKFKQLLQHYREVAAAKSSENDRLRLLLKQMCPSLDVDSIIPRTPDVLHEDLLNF
GPR7 antag: blocks human GPR7 receptor signaling | 1.1% of 290,000 active | GPR7-expressing cells, fluorescence antagonist assay | AID 1861 | inhibition, % at 4.4 µM; in the data active means inhibition above about 16%, passing the limit was not always enough;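 further: cells stimulated with the agonist NPW; 0% = agonist with vehicle and 100% = vehicle without agonist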
Numbers without * were called inactive; x = not tested or not shown; + = active, no number.

SMILES	HCV core dimer	EBNA-1 inhibitor	NS3 helicase inh	EBV gp42 inh	ZTA counter	GPR7 antag
CNC(=O)COC(=O)c1cc(-c2ccco2)nc2ccccc12	48.1*	-2.1	34.6	31.1	5.7	0.5
COc1ccc(NC(=S)N(CCCN2CCCC2)Cc2cccn2Cc2ccc(Cl)cc2)cc1Cl	-7.8	-0.7	-74.9	11.7	8.7	19.5*
COC(=O)Nc1nc2c(C)cccc2s1	-4.3	10.8	7.5	-14.0	-8.9	-11.6
N#CC1CC(c2ccc([N+](=O)[O-])cc2)=NN1c1ccc([N+](=O)[O-])cc1 (centres undefined)	11.3	11.4	-0.7	94.2*	10.4	2.0
O=C(Cc1cccc(NC(=O)C2CCN(C(=O)C3CCCCC3)CC2)c1)Nc1cccc(C(=O)N2CCCC2)c1	x	x	x	x	6.1	x
Cc1ccc(-c2csc(NC(=O)c3ccc(S(=O)(=O)N4CCc5ccccc54)cc3)n2)cc1	66.6*	-6.0	16.9	-15.2	0.6	-10.5
COC(=O)c1cc(NC(=O)Cc2cccs2)cc(C(=O)OC)c1	49.2*	1.2	13.6	x	2.0	-12.5
COc1ccc(-n2ncc3c2CC(C)(C)CC3NC(=O)C2CCN(C(C)=O)CC2)cc1 (centres undefined)	-12.8	3.5	12.2	x	2.0	-4.4
CC(C)CNC(=O)c1ccc(NC(=O)c2ccccc2[N+](=O)[O-])cc1	-2.6	2.3	-1.8	-21.8	0.2	-4.6
COc1ccc(-c2cc(-c3ccccc3)c(C#N)c(S(C)=O)n2)cc1 (centres undefined)	35.9	1.6	0.9	-8.3	5.9	69.6*
Cc1ccc(C(=O)NNC(=O)CSc2nnc(-c3ccncc3)n2C)cc1	-1.0	1.5	-3.1	-10.6	-4.8	-9.9
CCOc1ccc(S(=O)(=O)N2CCC(C(=O)NCc3ccco3)CC2)cc1	3.3	1.4	-1.2	x	-10.1	11.5
O=C(Cc1cccc2ccccc12)N/N=C/c1ccc(F)cc1	-3.2	0.5	-12.5	-30.5	1.1	19.8
CC1=CC(C)(C)N(S(=O)(=O)c2ccc(F)cc2)c2ccccc21	-0.8	10.1	0.8	-14.9	0.1	-2.7
COC(=O)c1sc(NC(=O)CSc2nc3cccnc3n2C)nc1C	-11.0	-10.9	13.8	x	-30.0	-6.7
O=C(Nc1ccc2nc3ccccc3nc2c1)c1ccccc1	-15.2	1.3	-1.4	73.1*	-1.5	-4.2
CCN(CC)c1ccc2cc(S(=O)(=O)c3ccc(C)cc3)c(=O)oc2c1	21.3	-3.5	8.6	142.0*	-1.8	-5.5
COc1ccc(/C=C2/N=C(c3cccs3)OC2=O)cc1OC(C)C	20.3	11.8	3.0	107.4*	3.5	-5.7
O=C1N=C(N2CCC(Cc3ccccc3)CC2)S/C1=C/c1cn[nH]c1-c1ccccc1	13.3	4.8	-12.8	-5.3	-0.3	-5.7
Nc1c(C(=O)NCc2ccc3c(c2)OCO3)nnn1CC(=O)Nc1ccc(Br)cc1	-3.2	-6.7	4.2	x	-0.5	1.9
CCOC(=O)CNC(=S)N(CCCN1CCCCCC1)Cc1cccs1	1.7	6.5	-4.1	-0.5	-1.8	7.0
CCc1nnc(NC(=O)c2ccc(Cl)c(S(=O)(=O)N3CCc4ccccc43)c2)s1	51.3*	-10.0	-0.6	-36.6	-7.8	10.2
O=C(c1ccc(Cl)c(S(=O)(=O)N2CCCCCC2)c1)N1CCN(c2ccccn2)CC1	6.2	8.7	-5.7	-19.2	4.3	20.9*
Clc1ccc(CSc2nncn2-c2ccc3c(c2)OCCO3)cc1	2.1	-1.4	-2.7	-7.1	1.9	18.8*
COCCNC(=O)CN(C(=O)CCC(=O)Nc1ccccn1)c1ccccc1F	1.9	-8.7	-8.7	-16.4	-8.2	-0.2
N#CCCn1cc(/C=C(\C#N)c2nc3ccccc3s2)c(-c2ccc(F)cc2)n1	8.0	-25.2	1.6	-27.5	-7.0	-0.9
O=C(CCCN1C(=O)C(c2ccccc2)Oc2cccnc21)NCc1ccccc1F (centres undefined)	5.0	-16.1	7.8	x	-0.3	-1.7
Cc1ccc(N=Nc2c(N)[nH]n3c(=O)cc(-c4ccccc4)nc23)cc1	4.2	-6.5	21.0	62.9*	2.9	-10.0
CCN(C1CCCCC1)S(=O)(=O)c1ccc(S(=O)(=O)NCc2ccncc2)cc1	-2.0	3.7	10.0	-16.2	-9.7	20.8*
CN1C[C@@H]2C(c3ccc(Cl)nc3)C3(c4ccc(C#N)cc4)CC2(C3)[C@H]1c1ccccc1 (some centres undefined)	15.2	-13.1	x	-25.9	17.2	x
